Publication PMC12069892 (Acta Pharmaceutica Sinica. B, 2025)
Converted amounts (≈) assume the structure as drawn.

Legend:
P. aeruginosa DK2 [1] = test: MIC by micro broth dilution; type: cell-based, Pseudomonas aeruginosa; conditions: for MIC: Pseudomonas aeruginosa, DK2, 18 h, read-out: MIC, derivative alone, P. aeruginosa DK2, 18 h, 100% growth inhibition; for MIC, antibiotic alone: P. aeruginosa DK2
[2] = Stability in liver microsomes; type: in vitro ADME, mouse
CYP1A2 = biological target: T1, CYP1A2 (Homo sapiens, UniProt P05177); test: Human CYP450 inhibition assay; type: in vitro ADME
T1 sequence (P05177 1-516): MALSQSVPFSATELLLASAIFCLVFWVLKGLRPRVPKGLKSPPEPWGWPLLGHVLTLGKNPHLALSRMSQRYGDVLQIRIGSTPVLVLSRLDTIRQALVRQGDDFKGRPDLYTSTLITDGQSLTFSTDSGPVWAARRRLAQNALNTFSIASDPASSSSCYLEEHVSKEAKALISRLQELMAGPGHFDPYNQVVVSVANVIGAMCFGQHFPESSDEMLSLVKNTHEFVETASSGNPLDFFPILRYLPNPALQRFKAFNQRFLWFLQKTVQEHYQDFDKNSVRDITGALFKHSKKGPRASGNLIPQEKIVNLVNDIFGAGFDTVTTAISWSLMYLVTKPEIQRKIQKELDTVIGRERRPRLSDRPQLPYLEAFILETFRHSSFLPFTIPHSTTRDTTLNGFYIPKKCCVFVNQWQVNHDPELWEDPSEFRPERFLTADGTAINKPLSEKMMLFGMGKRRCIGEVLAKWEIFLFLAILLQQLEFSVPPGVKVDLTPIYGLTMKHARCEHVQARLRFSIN

P. aeruginosa DK2 [3] = test: Biofilm production assay; type: cell-based, Pseudomonas aeruginosa
Outline: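 Overnight LB culture (37 ℃, 200 rpm) diluted to OD600 0.01 and treated with compound alone or with polymyxin B. Cells inoculated 1:100 into CPG medium and grown 24 h at 37 ℃, then stained 30 min with 0.1% crystal violet. After water rinses and 1 h air drying, dye solubilised in 95% ethanol; OD570 read. For imaging, coverslip biofilms washed with PBS (pH 7.2), dried 60 ℃ 30 min, stained 15 min with acridine orange/ethidium bromide and examined by confocal microscopy.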

CYP2C19 = CYP2C19 (Homo sapiens, UniProt P33261); test: Human CYP450 inhibition assay; type: in vitro ADME; conditions: Inhibition for CYP isoforms IC50, 2C19, human liver microsomes, 40 min
P. aeruginosa DK2 [4] = test: Time-kill assay; type: cell-based, Pseudomonas aeruginosa; conditions: for Effect on bacterial growth when used alone (time-kill): A22 10 or 20 μmol/L, PB 0.5 or 1 μg/mL
P. aeruginosa DK2 [5] = test: Bacterial ATP level assay; type: cell-based, Pseudomonas aeruginosa
Outline: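 Cells treated with compounds singly and in combination and harvested at OD600 = 1.0 (2 mL), centrifuged, then extraction solution added. Lysed by sonication in an ice bath; extract kept on ice. Absorbance read at 340 nm at 10 s and again after 3 min at 25 ℃ using a commercial ATP kit. ATP expressed relative to control.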

CYP2C9 = CYP2C9 (Homo sapiens, UniProt P11712); test: Human CYP450 inhibition assay; type: in vitro ADME
P. aeruginosa DK2 [6] = test: Murine wound infection model; type: in vivo, BALB/c female mice; conditions: mouse
Outline: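 Female mice, 6–8 weeks old and 20–22 g, were anesthetized with 4% chloral hydrate and shaved dorsally. A ~5 mm wound was made and inoculated with 30 μL DK2 (5 × 10^8 CFU). From 48 h post-infection, wounds received saline, polymyxin alone, or polymyxin plus test compound twice daily. Test compound was given in saline with 0.1% Tween 80 and polymyxin in saline. Wounds and body weight were monitored daily. Wound tissue was homogenized in sterile PBS and plated for CFU.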

CYP2D6 = CYP2D6 (Homo sapiens, UniProt P10635); test: Human CYP450 inhibition assay; type: in vitro ADME
[7] = Plasma protein binding assay; type: in vitro ADME; conditions: human
Outline: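 Equilibrium dialysis: compound-spiked plasma placed on the donor side, blank buffer on the receiver side, 5 h at 37 ℃; T0 plasma samples also taken. Donor and receiver aliquots matrix-matched with the opposite matrix. Quenched with acetonitrile containing internal standard, vortexed, centrifuged 4000×g 10 min, and supernatant diluted with water. Analysed by LC–MS/MS alongside reference compounds.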

P. aeruginosa DK2 [8] = test: Oxidative stress; type: cell-based, Pseudomonas aeruginosa; conditions: PB 0.25 or 0.5 μg/mL; 15 or A22 4 or 8 μg/mL, with or without PB
Outline: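 Culture diluted to 0.01 and treated with compounds. At OD600 1.0, 3 mL collected, washed in 1 mL PBS, then resuspended in PBS with 0.2 mol/L H2O2 and shaken 15 min at 37 ℃. Suspensions diluted 10^1–10^7 in PBS, 5 μL spotted onto LB agar, and incubated 37 ℃ for 1–2 days before colony counting.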

CYP2B6 = biological target: T2, CYP2B6 (Homo sapiens, UniProt P20813); test: Human CYP450 inhibition assay; type: in vitro ADME
T2 sequence (P20813 1-491): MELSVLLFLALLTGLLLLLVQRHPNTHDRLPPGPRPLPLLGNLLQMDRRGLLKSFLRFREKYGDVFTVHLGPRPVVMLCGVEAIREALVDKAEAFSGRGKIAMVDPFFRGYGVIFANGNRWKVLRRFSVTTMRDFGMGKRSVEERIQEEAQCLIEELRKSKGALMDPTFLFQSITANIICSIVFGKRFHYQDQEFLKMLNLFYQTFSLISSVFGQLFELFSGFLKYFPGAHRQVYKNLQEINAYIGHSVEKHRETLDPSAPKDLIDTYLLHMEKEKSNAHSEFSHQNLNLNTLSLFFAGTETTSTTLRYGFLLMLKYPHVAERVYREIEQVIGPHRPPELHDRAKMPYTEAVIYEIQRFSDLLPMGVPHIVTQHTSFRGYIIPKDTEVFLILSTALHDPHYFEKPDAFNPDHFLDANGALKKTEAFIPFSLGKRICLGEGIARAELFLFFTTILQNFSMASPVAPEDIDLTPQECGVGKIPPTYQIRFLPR

Water solubility assay = type: physicochemical; conditions: thermodynamic from solid
Outline: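 Standard curve made from methanol solutions (0.56–0.0011 mg/mL) using HPLC UV peak area at 254 nm. Excess solid stirred in water for 24 h to give a […] solution, then analysed by HPLC at 254 nm. Solubility calculated from the standard curve.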

HUVEC = test: Mammalian cytotoxicity, CCK8; type: cell-based; conditions: Homo sapiens, 24 h, read-out: HUVEC IC50, CCK8, 1 day incubation
Outline: (§1)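 Cells seeded at 10,000 per well in medium with 10% serum. Serially diluted compound added 24 h later and incubated 1 day. Viability measured with CCK8 reagent per kit instructions and expressed as percent of vehicle-treated cells (set to 100).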

[9] = Stability in liver microsomes; type: in vitro ADME, human
P. aeruginosa PAO1 = test: C. elegans liquid medium killing and rescue assay; type: in vivo, Caenorhabditis elegans
P. aeruginosa DK2 [10] = test: Intracellular ROS detection; type: cell-based, Pseudomonas aeruginosa; conditions: alone and in combination with PB
Outline: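 Drug-treated bacteria collected and suspended in DCFH-DA (final 10 μmol/L), then incubated 20 min at 37 ℃. Cells resuspended in LB, centrifuged 5000 rpm for 5 min and washed to remove free probe. Fluorescence read at 488 nm excitation and 525 nm emission.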

P. aeruginosa DK2 [11] = test: Intracellular NADH oxidase; type: cell-based, Pseudomonas aeruginosa
Outline: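 Bacteria treated with compounds singly and in combination; 1 mL harvested at OD600 = 1.0. NOX activity measured with a commercial kit by its extraction method and expressed as relative activity.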

hERG potassium channels = hERG potassium channels (Homo sapiens, UniProt Q12809); test: hERG channel Qpatch assay; type: cell-based
CYP2C8 = biological target: T3, CYP2C8 (Homo sapiens, UniProt P10632); test: Human CYP450 inhibition assay; type: in vitro ADME
T3 sequence (P10632 1-490): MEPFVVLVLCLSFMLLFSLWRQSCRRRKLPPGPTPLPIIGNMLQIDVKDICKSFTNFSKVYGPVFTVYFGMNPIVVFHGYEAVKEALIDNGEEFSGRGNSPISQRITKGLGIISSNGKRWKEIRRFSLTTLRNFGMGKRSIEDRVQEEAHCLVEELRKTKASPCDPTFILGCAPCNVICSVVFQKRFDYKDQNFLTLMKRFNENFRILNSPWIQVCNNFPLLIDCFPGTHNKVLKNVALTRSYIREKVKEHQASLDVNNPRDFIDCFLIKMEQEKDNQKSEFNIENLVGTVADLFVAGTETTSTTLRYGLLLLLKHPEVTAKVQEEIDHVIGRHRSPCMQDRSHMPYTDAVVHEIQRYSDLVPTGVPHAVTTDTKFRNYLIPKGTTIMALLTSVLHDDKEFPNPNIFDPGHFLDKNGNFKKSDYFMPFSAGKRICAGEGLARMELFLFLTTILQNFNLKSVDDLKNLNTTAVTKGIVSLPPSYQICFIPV

293 T = test: Mammalian cytotoxicity, CCK8; type: cell-based; conditions: Homo sapiens, HEK-293T, 24 h, read-out: 293 T IC50, CCK8, 1 day incubation
Outline: as §1

CYP3A4 = CYP3A4 (Homo sapiens, UniProt P08684); test: Human CYP450 inhibition assay; type: in vitro ADME
P. aeruginosa DK2 [12] = test: Resistance assay by serial passaging; type: cell-based, Pseudomonas aeruginosa; conditions: passaged with PB alone (64 μg/mL); start 256 μg/mL

Sequence of hERG potassium channels (Q12809 whole entry): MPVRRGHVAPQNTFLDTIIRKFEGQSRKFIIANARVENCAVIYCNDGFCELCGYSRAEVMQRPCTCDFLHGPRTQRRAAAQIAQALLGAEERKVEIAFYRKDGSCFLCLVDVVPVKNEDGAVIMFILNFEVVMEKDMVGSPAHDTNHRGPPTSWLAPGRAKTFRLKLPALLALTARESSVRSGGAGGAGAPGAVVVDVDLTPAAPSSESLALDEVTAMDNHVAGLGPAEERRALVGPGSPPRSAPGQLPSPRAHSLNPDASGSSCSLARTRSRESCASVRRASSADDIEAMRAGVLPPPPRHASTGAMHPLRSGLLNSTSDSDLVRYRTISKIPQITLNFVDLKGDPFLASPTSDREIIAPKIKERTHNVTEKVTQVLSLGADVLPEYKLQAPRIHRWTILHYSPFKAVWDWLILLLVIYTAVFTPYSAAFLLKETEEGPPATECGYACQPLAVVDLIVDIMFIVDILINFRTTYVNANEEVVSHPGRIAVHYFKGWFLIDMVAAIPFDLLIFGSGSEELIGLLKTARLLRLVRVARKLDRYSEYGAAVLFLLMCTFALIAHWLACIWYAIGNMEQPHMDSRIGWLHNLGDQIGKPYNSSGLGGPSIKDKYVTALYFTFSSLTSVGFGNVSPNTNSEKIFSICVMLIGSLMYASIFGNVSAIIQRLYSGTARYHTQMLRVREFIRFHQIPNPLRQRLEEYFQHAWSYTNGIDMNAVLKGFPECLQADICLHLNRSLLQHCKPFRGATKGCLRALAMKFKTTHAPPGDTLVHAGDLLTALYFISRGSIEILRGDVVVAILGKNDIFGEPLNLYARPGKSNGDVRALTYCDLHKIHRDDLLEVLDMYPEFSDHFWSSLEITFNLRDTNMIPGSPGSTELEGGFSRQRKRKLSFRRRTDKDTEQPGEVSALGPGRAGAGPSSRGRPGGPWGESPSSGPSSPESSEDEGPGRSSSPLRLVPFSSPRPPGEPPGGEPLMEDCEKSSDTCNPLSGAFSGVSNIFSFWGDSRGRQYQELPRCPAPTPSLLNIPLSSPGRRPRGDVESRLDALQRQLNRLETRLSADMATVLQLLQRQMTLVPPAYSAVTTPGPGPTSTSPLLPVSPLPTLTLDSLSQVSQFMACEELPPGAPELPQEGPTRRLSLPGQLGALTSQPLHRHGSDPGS
Sequence of CYP3A4 (P08684 whole entry): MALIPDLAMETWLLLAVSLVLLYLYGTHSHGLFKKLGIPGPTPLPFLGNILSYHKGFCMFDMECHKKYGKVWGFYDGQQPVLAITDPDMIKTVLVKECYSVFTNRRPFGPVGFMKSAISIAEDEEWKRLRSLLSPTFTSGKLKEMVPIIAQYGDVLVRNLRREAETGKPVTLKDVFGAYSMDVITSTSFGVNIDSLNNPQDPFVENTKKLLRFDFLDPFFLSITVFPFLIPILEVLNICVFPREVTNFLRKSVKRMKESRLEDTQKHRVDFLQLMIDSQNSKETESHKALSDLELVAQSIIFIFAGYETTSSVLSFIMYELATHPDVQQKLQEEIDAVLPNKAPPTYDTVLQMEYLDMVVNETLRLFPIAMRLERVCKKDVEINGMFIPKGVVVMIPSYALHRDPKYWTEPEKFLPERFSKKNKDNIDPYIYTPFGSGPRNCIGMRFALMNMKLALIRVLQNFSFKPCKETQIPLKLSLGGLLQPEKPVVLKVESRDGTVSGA
Sequence of CYP2D6 (P10635 whole entry): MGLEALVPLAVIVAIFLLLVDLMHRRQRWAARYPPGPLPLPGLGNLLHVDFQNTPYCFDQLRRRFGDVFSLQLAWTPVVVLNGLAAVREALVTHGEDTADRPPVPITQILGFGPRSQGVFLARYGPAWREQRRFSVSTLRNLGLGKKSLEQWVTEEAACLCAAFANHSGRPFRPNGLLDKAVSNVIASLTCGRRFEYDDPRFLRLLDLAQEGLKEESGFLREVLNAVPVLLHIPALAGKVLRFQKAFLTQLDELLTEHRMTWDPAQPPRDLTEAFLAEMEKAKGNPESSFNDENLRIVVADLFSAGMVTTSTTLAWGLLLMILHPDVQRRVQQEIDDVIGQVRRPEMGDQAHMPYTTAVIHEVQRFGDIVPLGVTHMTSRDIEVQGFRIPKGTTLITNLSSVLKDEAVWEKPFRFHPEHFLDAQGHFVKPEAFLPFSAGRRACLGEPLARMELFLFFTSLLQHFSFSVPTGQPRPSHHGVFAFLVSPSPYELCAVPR
Sequence of CYP2C19 (P33261 whole entry, canonical isoform): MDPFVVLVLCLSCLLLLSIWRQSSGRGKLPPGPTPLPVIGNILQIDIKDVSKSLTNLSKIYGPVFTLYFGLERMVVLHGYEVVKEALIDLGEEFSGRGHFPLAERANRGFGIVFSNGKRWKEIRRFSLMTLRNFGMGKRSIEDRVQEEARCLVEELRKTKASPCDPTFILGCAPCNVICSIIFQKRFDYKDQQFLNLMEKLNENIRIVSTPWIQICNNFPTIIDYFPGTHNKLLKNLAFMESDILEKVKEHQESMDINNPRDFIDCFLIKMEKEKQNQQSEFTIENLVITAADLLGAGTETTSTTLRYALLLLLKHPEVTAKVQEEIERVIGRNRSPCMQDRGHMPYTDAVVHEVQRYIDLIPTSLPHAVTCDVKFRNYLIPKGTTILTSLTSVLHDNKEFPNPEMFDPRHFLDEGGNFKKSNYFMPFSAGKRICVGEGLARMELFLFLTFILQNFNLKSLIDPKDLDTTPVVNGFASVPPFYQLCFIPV
Sequence of CYP2C9 (P11712 whole entry): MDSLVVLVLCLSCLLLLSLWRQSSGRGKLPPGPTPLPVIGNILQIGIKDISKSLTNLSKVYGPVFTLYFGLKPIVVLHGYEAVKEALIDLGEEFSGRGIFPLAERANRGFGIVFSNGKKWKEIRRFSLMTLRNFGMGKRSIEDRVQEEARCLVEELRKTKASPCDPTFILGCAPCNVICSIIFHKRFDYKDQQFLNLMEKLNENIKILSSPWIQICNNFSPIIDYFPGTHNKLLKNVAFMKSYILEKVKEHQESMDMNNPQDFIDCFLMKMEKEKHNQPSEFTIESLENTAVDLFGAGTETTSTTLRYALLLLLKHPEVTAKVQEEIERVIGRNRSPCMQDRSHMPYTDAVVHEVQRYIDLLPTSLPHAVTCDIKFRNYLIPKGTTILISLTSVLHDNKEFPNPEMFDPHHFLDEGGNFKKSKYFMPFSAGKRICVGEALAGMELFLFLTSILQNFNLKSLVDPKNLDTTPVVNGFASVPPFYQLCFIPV

Molecule: O=C(NNc1ccc([N+](=O)[O-])cc1Cl)c1cc(F)ccc1O [A3]
- MIC (P. aeruginosa DK2 [1]): 50 to 100 µM (≈ 16.3 to 32.6 µg/mL)

Molecule: O=C(Nc1ccc(C(F)(F)F)cc1C(F)(F)F)c1cc(F)ccc1O [A22]
- MLM Remaining (t = 1 h) ([2]; mouse liver microsomes): 46.31%
- half-life ([2]; mouse, liver microsomes, pH 7.4): 54.4 min
- IC50 (CYP1A2): 6.13 µM
- Inhibitory effect on biofilm formation, combination (P. aeruginosa DK2 [3]; 8 μg/mL A22 with 0.25 or 0.5 μg/mL PB): significantly enhanced
- Biofilm formation, A22 alone (P. aeruginosa DK2 [3]; 4 and 8 μg/mL, crystal violet and CLSM): potent inhibitory activity against biofilm formation
- IC50 (CYP2C19): 20.5 µM
- Time of complete inhibition of bacterial growth (P. aeruginosa DK2 [4]; A22 10 μmol/L with PB 1 μg/mL): 36 h
- Time of complete inhibition of bacterial growth (P. aeruginosa DK2 [4]; A22 20 μmol/L with PB 1 μg/mL): 24 h
- Effect on bacterial growth when used alone (time-kill) (P. aeruginosa DK2 [4]): neither A22 (10 μmol/L = 3.67 μg/mL, or 20 μmol/L = 7.34 μg/mL) nor PB (0.5 or 1 μg/mL) significantly affected bacterial growth
- Time of first substantial reduction in CFUs (P. aeruginosa DK2 [4]; A22 combined with PB): 2 h
- ATP levels, monotherapy (P. aeruginosa DK2 [5]): reduced ATP levels
- Reduction in ATP levels, combined with PB (P. aeruginosa DK2 [5]): even more pronounced
- IC50 (CYP2C9): 0.29 µM
- Bacterial load in infected wounds, combination (P. aeruginosa DK2 [6]; A22 10 mg/kg and PB 1 mg/kg, versus control and monotherapy): significantly reduced bacterial loads in the infected wounds
- Bacterial load in infected wounds, monotherapy (P. aeruginosa DK2 [6]; A22 10 mg/kg or PB 1 mg/kg, after 7 days of treatment): neither A22 monotherapy (10 mg/kg) nor PB monotherapy (1 mg/kg) exhibited significant antibacterial effects
- IC50 (CYP2D6): 1.88 µM
- fraction unbound at 5 h [7]: 0.0206
- MIC (P. aeruginosa DK2 [1]): > 1000 µM
- CFU under oxidative stress (H2O2) (P. aeruginosa DK2 [8]): significantly reduced CFU
- IC50 (CYP2B6): > 33 µM
- solubility at 24 h (Water solubility assay): 4 µg/mL (≈ 10.9 µM)
- IC50 (HUVEC): > 150 µM
- HLM Remaining (t = 1 h) ([9]; human liver microsomes): 23.96%
- half-life ([9]; human, liver microsomes, pH 7.4): 29.1 min
- Survival of PAO1-infected worms, combination (P. aeruginosa PAO1; 8 μg/mL A22 and 8 μg/mL PB): synergistically extended the lifespan of the worms
- Survival of PAO1-infected worms, monotherapy (P. aeruginosa PAO1; C. elegans N2 infected with P. aeruginosa PAO1): neither A22 nor PB had significant therapeutic effects
- ROS levels (P. aeruginosa DK2 [10]): significantly elevating ROS levels
- NOX activity, compound alone (P. aeruginosa DK2 [11]): significantly increased
- NOX activity, in combination with PB (P. aeruginosa DK2 [11]): further significant increase
- IC50 (hERG potassium channels): 6.94 µM
- IC50 (CYP2C8): 2.61 µM
- IC50 (293 T): > 150 µM
- IC50 (CYP3A4): > 33 µM

Molecule: O=C(Nc1ccc([N+](=O)[O-])cc1C(F)(F)F)c1cc(F)ccc1O [A25]
- MIC (P. aeruginosa DK2 [1]): 50 to 100 µM (≈ 17.2 to 34.4 µg/mL)

Molecule: Colistin [reference compound]
- MIC, antibiotic alone (P. aeruginosa DK2 [1]): > 256 µg/mL

Molecule: Polymyxin B [reference compound]
- Effect on bacterial growth when used alone (time-kill) (P. aeruginosa DK2 [4]): neither A22 (10 μmol/L = 3.67 μg/mL, or 20 μmol/L = 7.34 μg/mL) nor PB (0.5 or 1 μg/mL) significantly affected bacterial growth
- MIC of PB after 14 generations (P. aeruginosa DK2 [12]): 1024 µg/mL
- MIC, antibiotic alone (P. aeruginosa DK2 [1]): 256 µg/mL
- CFU under oxidative stress (H2O2) (P. aeruginosa DK2 [8]): did not reduce CFU

Molecule: O=C(Nc1ccc([N+](=O)[O-])cc1O)c1cc(F)ccc1O [A20]
- MIC (P. aeruginosa DK2 [1]): 50 to 100 µM (≈ 14.6 to 29.2 µg/mL)
